Source: PubChem
An excerpt weighted towards active compounds, which were near 2.2% of everything screened.
C8 TRAIL sens = sensitizes caspase-8 expressing cells to TRAIL | NB7+C8 cells + TRAIL, ATPlite viability luminescence | inhibition (viability loss, TRAIL sensitization), % at 10 µM | 360,000 tested, 1% active;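 active means compounds causing at least 50% loss of cell viability in the single-dose screen, relative to plate controls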
NF-kB neuron act = NF-kB expression increase, human neuronal cells | AID 1239 | 190,000 tested, 1.6% active | fold change at 12.5 µM | NF-kB reporter expression; stronger effect = higher value; in the data active means fold change above about 3.3
PPC-1+TRAIL kill = kills PPC-1 cancer cells in the presence of TRAIL; 220,000 tested, 0.41% active; PPC-1 cells + TRAIL, ATPLite viability luminescence; AID 1443; cell killing (% activity), % at 4 µM or 5 µM;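 active means cell killing above 50% in the first pass at 4 µM, then a duplicate retest at 5 µM averaging 50% or more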;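 further: plate controls were cells with TRAIL plus DMSO for no effect and medium-only wells lacking cells for full effect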
FLuc act counter = firefly luciferase counter-screen for stimulation assays; ATPlite luciferase biochemical, luminescence, 10 min; 0 = ATP-free wells, 1 = DMSO control; activation factor at 10 µM; 200,000 tested, under 10 active;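 active means luciferase activation factor, scaled between plate controls, of at least 2 with compound at 10 µM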
Target sequence (P08659 whole entry, looked up): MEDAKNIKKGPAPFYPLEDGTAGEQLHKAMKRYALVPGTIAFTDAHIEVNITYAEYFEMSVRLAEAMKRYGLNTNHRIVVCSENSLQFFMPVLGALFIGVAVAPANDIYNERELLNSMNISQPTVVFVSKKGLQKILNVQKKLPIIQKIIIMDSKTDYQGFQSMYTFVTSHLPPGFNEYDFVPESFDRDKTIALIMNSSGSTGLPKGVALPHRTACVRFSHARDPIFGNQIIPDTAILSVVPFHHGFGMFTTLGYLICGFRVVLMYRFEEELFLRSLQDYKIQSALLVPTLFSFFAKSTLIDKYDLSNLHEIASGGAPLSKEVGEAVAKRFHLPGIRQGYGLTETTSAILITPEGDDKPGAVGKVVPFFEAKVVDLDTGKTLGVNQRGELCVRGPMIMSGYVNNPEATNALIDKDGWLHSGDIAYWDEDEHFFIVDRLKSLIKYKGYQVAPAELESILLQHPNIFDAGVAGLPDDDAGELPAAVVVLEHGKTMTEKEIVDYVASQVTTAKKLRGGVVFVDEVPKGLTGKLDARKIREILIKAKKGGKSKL
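Material: luciferase plus luciferin reagent, cell-free. Medium: PBS buffer for ATP. Also added: ATP substrate, dispensed from a 10.24 µM working solution in PBS. Doses: test compounds dosed from 2 mM stocks in 100% DMSO. Incubation: 10 min post-reagent at room temperature. Technique: light output (luminescence). Read-out basis: luminescence gain marking luciferase activators.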
FLuc inh counter = counter-screen for luciferase assay inhibitors: firefly luciferase inhibition; ATPLite firefly luciferase biochemical luminescence, 10 min; inhibition, % at 10 µM; 200,000 tested, 1.5% active; AID 1006;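 active means inhibition above about 50% when tested at 10 µM, limit read from the data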
APP 5'UTR act = APP 5'UTR luciferase reporter activation. SH-SY5Y APP 5'UTR luciferase reporter, luminescence; zero percent = DMSO vehicle wells. activation, % at 2 µM. 190,000 tested, 1% active. AID 1276;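 active means activation above a set limit, based on mean plus 3 SD of controls, cut at about 140% in these data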
* hit, by the source's call; / = no result shown.

SMILES	C8 TRAIL sens	NF-kB neuron act	PPC-1+TRAIL kill	FLuc act counter	FLuc inh counter	APP 5'UTR act
Cc1ccoc1C(=O)Nc1ccc(CC(=O)O)cc1	28.6	0.58	37.6	0.4	57.3*	-78.9
CCCCCCCCC(c1nc2ccccc2[nH]1)N1CCN=C1c1cc2ccccc2[nH]1 (stereo not given)	87.2*	/	/	/	/	/
COc1ccccc1C(=O)O/N=C1/CCCc2c1ccc(OC)c2[N+](=O)[O-]	-1.1	1.13	9.4	1.1	-5.7	6.3
O=C(Nc1ccc(-n2cnnn2)cc1)c1cn2ccccc2n1	33.6	/	23.5	/	/	/
COc1ccc(/C(C)=N/Nc2nc3ccccc3nc2C)cc1	22.5	/	3.2	/	/	/
CC(=O)N1N=C(c2ccc(Br)cc2)CC1c1ccc(Br)cc1 (stereo not given)	-9.5	/	/	/	/	/
COC(=O)c1ccc(C(=O)N2CCCC(C)(C(=O)NS(=O)(=O)C3CC3)C2)cc1 (stereo not given)	2.7	/	/	/	/	/
C=CCN1C(=O)CSC1=Nc1ccc(O)cc1	-11.4	3.38*	15.0	1.1	-6.9	1.1
C(=N\Nc1nc2ccccc2[nH]1)/c1cccs1	5.0	4.14*	27.2	0.3	68.2*	137.3*
Clc1nc2ccccc2cc1/C=N/Nc1nc2ccccc2[nH]1	83.3*	1.41	37.2	0.1	88.4*	104.3
COc1ccc(-n2nnnc2C(c2ccccc2)N2CCN(C/C=C/c3ccccc3)CC2)cc1 (stereo not given)	-5.1	/	/	/	/	/
O=C(NCc1ccccc1F)c1ccc2c(c1)OCO2	6.0	1.31	-6.8	1	0.6	2.7
CC(=NCc1ccco1)c1c(C)[nH]n(-c2nc3ccccc3s2)c1=O	30.6	1.53	28.3	0.6	35.1	152.8*
CCN(CC)c1ccc(N=Nc2ncn[nH]2)cc1	47.8	2.56	47.1	0.2	82.5*	48.9
Cc1cc(C)nc(NC(=O)/C=C/c2ccccc2Cl)c1	33.4	3.17	15.4	0.7	29.4	109.9
Cc1ccc(NC(=O)c2ccccc2)cc1	20.0	3.45*	-1.9	0.6	42.8	97.3
O=C(NCCc1ccccc1)c1cc(S(=O)(=O)N2CCCCC2)c[nH]1	-4.1	/	/	/	/	/
COc1cccc(NC(=O)c2ccc(CN3CCOCC3)cc2)c1	24.3	2.02	0.7	0.5	50.9*	69.2
CCC(=O)N1CCC1(C)C(=O)Nc1ccccc1 (stereo not given)	-12.4	/	/	/	/	/
COc1ccccc1OCCSc1nnnn1-c1ccc(C)cc1	4.7	1.63	-8.3	1	3.2	24.1
COc1ccc(N/C=C/C(=O)c2ccc(OC)c(OC)c2)cc1	-9.2	/	-6.7	/	/	/
CCCC(C)(C)C(=O)N1CCC1(C)C(=O)Nc1cccc2ccccc12 (stereo not given)	13.9	/	/	/	/	/
COc1cccc(C(NC(C)=O)c2nc(-c3csc4ccccc34)cs2)c1 (stereo not given)	-1.9	/	/	/	/	/
CSCC(=O)Nc1nc(-c2ccc3c(c2)OCCO3)cs1	12.9	4.77*	1.3	0.8	16.1	152.8*
Cn1cccc1C(=O)NC(=O)COC(=O)C12CC3CC(CC(O)(C3)C1)C2	2.0	0.43	-11.4	0.4	57.3*	34.3
SMILES	C8 TRAIL sens	NF-kB neuron act	PPC-1+TRAIL kill	FLuc act counter	FLuc inh counter	APP 5'UTR act
C(=N\Nc1nn2cnnc2c2ccccc12)/c1ccco1	-0.6	1.31	35.2	0.9	11.9	-2.7
O=C(Nc1ccc(SC(F)F)cc1)C1=COCCO1	37.0	5.18*	8.6	0.6	41.2	201.0*
CN1C=CC(=C2C(=O)c3ccccc3C2=O)C=C1	/	3.59*	46.3	0.2	75.2*	101.6
CNC(=O)COC(=O)c1ccc(-c2nc3ccccc3s2)s1	11.3	2.75	66.3*	0.2	80.8*	23.1
Cc1cc2c(cc1C)-c1nnnn1C(N1CCC(Cc3ccccc3)CC1)C(=O)N2 (stereo not given)	10.8	/	/	/	/	/
Cc1cc(/C=N/NC(=O)c2cccs2)c(C)n1-c1cnccn1	14.8	2.82	17.9	0.5	54.9*	39.3
COc1ccc2c(c1OC)C(=O)N1c3ccccc3SC21 (stereo not given)	26.6	1.96	5.2	0.5	53.8*	79.3
OC(c1ccc(F)cc1)c1nc(-c2cccc(F)c2)cs1 (stereo not given)	-21.7	/	/	/	/	/
Cc1nc(-c2ccc(NC(=O)c3ccccc3Br)cc2)cs1	9.8	4.83*	35.5	0.5	45.2	78.6
CCS(=O)(=O)N1Cc2ccccc2CC1C(=O)Nc1nccs1 (stereo not given)	11.5	1.66	3.9	0.9	11.4	81.2
Cc1ccc(S(=O)(=O)N2C[C@@H](C)[C@]3(C2)[C@H](O)[C@H](OC(=O)NC2CCCC2)C[C@H]2C(=O)N(c4ccccc4)C(=O)[C@H]23)cc1	1.7	/	/	/	/	/
COCC(=O)N(C)C[C@@H]1Oc2cc(-c3ccc(F)cc3)ccc2S(=O)(=O)N([C@H](C)CO)C[C@H]1C	-1.1	/	/	/	/	/
COCOCCn1cc(CN2CCS(=O)(=O)N(Cc3ccc(-c4ccc(OC)cc4)cc3)C(C(C)C)C2=O)nn1 (stereo not given)	-9.8	/	/	/	/	/
CCc1nnc(NC(=O)c2ccc(Cl)nc2)s1	23.0	1.34	26.8	0.5	53.1*	51.2
O=C(Nc1nc2ccc(S(=O)(=O)N3CCCCC3)cc2s1)c1cccnc1	-17.7	0.87	7.6	1	-4.5	-7.5
COc1ccc(NC(=S)c2ccc(N(C)C)cc2)cc1	16.9	2.84	24.6	0.6	35.8	135.4*
CCc1ccc2oc(-c3cc(N)ccc3Cl)nc2c1	47.0*	2	43.2	0.4	56.5*	160.0*
CCc1ccc(-c2cc3c(=O)n(CC(=O)NCCCN4CCC(Cc5ccccc5)CC4)nc(C)n3n2)cc1	91.2*	/	/	/	/	/
CCS(=O)(=O)Nc1ccc(-c2nc3cccnc3s2)cc1	-15.2	1.98	27.0	0.3	67.2*	197.3*
CCOc1ccc(-n2nnnc2-c2nc3ccccc3s2)cc1	63.2*	1.32	19.4	0.7	33.9	122.9
c1ccc(CN2CCN(c3cnc4ccccc4n3)CC2)cc1	-12.9	/	/	/	/	/
O=C(Nc1nnc(-c2ccc(Br)cc2)o1)c1ccco1	53.7*	/	/	/	/	/
CN(C)c1ccc(/C=C/c2nc3ccccc3c(=O)[nH]2)cc1	90.9*	/	/	/	/	/
N/C(Cc1ccc(Cl)cc1)=N\OC(=O)c1ccc2ccccc2c1	95.0*	1.32	5.7	1	-0.1	-3.1
CCNC(=O)C1(C)CCCN1C(=O)c1cnc2ccccc2n1 (stereo not given)	-3.4	/	/	/	/	/
CCN(CC)CCCNC(=O)C1c2ccccc2C(=O)N(CCOC)C1c1ccc(F)cc1 (stereo not given)	-3.4	1.11	-6.9	1	-4.7	3.9
Cc1nc2cc(NC(=O)c3ccco3)ccc2n1C	50.6*	/	/	/	/	/
O=C1CCOc2cc(OCc3ccccc3)ccc21	6.1	6.3*	15.1	0.7	33.9	117.6
CNC(=S)N1N=C(c2ccc(C)cc2)CC1c1ccc(Br)cc1 (stereo not given)	-3.0	3.43*	-8.3	1	-3.4	30.7
CCCNC(=O)C1(C)CCN(C(=O)/C=C/c2ccccc2)C1 (stereo not given)	-23.3	/	/	/	/	/
